The M2OR odorant receptor database
Residue numbers refer to the chain shown, from its start.

Legend:
Conditions in all cases: stereoisomer not certain
[1] = biological target: T1, OR4S2 (Homo sapiens) (UniProt Q8NH73)
T1 sequence (whole entry): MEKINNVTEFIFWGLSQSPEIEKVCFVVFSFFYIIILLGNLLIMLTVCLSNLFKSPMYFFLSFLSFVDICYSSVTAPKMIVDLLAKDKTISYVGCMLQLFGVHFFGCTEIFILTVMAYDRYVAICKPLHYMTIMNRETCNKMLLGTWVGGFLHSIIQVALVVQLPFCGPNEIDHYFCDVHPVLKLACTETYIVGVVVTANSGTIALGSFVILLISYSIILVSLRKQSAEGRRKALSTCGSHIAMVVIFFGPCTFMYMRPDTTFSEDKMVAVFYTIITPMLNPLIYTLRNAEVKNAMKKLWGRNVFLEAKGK
In short: (§1)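 Transient luciferase assays in mammalian cell lines were common, though methods varied by source. The values come from published papers and their supplementary material, with extra details from the original authors when needed. Responsive refers to a measured signal the original authors judged statistically different from baseline, and non-responsive (inactive) to the remainder.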

[2] = biological target: T2, OR4X1 (Homo sapiens) (UniProt Q8NH49)
T2 sequence (whole entry): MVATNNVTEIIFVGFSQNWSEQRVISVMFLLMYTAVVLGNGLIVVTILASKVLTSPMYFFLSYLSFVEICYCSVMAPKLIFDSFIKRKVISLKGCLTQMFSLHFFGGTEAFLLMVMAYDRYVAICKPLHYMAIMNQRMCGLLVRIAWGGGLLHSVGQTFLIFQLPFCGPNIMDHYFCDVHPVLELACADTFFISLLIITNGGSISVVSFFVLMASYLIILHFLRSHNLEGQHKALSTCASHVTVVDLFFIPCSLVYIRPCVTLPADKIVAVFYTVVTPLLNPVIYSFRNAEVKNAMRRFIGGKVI
In short: as §1

[3] = biological target: T3, OR4X2 (Homo sapiens) (UniProt Q8NGF9)
T3 sequence (whole entry): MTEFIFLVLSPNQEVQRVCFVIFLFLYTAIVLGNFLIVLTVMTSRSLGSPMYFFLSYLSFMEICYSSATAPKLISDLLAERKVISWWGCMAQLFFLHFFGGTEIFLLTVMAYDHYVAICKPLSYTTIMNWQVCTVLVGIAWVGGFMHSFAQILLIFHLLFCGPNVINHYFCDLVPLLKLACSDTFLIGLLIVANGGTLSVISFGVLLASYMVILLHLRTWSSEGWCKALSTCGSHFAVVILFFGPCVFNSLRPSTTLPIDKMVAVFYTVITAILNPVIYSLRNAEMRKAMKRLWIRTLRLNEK
In short: as §1

[4] = biological target: T4, OR51A2 (Homo sapiens) (UniProt Q8NGJ7)
T4 sequence (whole entry): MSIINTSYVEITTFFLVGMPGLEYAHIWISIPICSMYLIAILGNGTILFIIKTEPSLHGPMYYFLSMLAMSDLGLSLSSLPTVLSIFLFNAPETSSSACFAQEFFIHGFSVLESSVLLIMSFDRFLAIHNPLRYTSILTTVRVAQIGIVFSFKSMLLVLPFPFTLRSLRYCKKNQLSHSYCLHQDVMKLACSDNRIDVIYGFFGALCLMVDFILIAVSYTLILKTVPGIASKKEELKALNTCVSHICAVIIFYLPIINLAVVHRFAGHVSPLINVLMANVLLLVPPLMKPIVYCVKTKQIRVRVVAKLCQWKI
In short: as §1

[5] = biological target: T5, OR51A4 (Homo sapiens) (UniProt Q8NGJ6)
T5 sequence (whole entry): T4 sequence (whole entry) with G59E, T94I, S97N, S167N, P227L, E235Q, G267R, M288T, K289N, W311R
In short: as §1

[6] = biological target: T6, OR51A7 (Homo sapiens) (UniProt Q8NH64)
T6 sequence (whole entry): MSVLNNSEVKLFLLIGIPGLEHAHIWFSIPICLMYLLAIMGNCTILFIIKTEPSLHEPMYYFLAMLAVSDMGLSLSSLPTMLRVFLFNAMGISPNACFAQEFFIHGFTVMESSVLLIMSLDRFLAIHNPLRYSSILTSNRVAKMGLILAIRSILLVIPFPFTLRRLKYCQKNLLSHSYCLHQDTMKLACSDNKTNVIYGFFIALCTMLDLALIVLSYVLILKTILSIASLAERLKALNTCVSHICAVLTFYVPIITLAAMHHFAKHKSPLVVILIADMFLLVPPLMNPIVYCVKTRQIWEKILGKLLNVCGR
In short: as §1

[7] = biological target: T7, OR51B2 (Homo sapiens) (UniProt Q9Y5P1)
T7 sequence (whole entry): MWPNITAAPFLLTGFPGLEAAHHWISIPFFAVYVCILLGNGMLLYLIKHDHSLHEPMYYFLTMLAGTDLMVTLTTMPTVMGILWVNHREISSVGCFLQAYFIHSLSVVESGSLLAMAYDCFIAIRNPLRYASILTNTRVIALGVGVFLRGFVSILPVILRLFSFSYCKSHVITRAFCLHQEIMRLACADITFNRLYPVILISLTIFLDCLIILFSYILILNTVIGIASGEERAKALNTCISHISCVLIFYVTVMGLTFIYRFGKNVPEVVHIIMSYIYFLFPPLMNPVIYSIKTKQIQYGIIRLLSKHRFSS
In short: as §1

[8] = biological target: T8, OR51B4 (Homo sapiens) (UniProt Q9Y5P0)
T8 sequence (whole entry): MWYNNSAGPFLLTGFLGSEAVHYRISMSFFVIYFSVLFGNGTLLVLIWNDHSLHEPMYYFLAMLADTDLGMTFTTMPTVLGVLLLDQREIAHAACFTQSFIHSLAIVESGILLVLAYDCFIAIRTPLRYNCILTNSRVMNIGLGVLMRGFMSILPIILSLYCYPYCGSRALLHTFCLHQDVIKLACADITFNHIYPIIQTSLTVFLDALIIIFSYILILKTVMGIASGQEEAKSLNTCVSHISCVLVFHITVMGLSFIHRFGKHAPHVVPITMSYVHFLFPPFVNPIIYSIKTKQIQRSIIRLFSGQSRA
In short: as §1

[9] = biological target: T9, OR51B5 (Homo sapiens) (UniProt Q9H339)
T9 sequence (whole entry): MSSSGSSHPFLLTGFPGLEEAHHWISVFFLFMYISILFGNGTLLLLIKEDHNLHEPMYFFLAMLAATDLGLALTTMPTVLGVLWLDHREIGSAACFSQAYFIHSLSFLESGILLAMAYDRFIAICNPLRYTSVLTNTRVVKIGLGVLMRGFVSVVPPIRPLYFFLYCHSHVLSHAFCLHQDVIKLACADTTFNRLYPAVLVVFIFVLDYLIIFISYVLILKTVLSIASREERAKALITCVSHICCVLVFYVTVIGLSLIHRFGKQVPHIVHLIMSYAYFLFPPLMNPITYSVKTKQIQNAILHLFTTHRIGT
In short: as §1

[10] = biological target: T10, OR51B6 (Homo sapiens) (UniProt Q9H340)
T10 sequence (whole entry): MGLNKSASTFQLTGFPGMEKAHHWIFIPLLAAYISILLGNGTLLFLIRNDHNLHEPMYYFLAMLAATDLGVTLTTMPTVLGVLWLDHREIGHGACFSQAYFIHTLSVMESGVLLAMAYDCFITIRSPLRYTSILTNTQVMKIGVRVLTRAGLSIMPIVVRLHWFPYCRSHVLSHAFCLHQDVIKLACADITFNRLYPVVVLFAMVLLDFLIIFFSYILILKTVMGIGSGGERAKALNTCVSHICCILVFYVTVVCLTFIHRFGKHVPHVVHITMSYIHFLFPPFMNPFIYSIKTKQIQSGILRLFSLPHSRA
In short: as §1

[11] = biological target: T11, OR51D1 (Homo sapiens) (UniProt Q8NGF3)
T11 sequence (whole entry): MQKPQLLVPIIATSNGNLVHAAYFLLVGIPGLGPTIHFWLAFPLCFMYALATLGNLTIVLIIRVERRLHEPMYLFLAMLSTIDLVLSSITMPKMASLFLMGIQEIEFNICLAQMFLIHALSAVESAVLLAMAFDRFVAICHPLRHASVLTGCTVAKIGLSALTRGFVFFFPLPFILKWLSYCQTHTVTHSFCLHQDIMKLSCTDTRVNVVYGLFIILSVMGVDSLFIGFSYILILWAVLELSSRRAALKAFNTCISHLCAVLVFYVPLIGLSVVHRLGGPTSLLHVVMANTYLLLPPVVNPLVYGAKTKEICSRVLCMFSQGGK
In short: as §1

[12] = biological target: T12, OR51E2 (Homo sapiens) (UniProt Q9H255)
T12 sequence (whole entry): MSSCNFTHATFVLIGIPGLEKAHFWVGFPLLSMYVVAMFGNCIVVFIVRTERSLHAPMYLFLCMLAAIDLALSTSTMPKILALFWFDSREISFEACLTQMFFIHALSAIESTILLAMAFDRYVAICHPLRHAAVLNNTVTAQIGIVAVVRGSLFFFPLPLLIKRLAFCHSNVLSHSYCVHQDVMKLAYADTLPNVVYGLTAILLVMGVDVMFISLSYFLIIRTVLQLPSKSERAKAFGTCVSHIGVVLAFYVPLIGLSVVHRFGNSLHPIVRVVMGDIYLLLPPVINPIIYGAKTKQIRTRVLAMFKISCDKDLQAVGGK
In short: as §1

[13] = biological target: T13, OR51F1 (Homo sapiens) (UniProt A6NGY5)
T13 sequence (whole entry): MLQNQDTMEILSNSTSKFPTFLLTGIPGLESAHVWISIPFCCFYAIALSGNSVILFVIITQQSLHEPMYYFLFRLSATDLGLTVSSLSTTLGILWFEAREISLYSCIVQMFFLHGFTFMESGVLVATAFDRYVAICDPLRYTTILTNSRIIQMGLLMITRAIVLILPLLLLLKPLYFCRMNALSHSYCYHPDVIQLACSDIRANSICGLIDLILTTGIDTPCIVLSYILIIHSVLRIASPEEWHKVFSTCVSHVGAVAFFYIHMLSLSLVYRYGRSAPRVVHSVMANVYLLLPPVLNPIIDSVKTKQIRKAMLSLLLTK
In short: as §1

[14] = biological target: T14, OR51F2 (Homo sapiens) (UniProt Q8NH61)
T14 sequence (whole entry): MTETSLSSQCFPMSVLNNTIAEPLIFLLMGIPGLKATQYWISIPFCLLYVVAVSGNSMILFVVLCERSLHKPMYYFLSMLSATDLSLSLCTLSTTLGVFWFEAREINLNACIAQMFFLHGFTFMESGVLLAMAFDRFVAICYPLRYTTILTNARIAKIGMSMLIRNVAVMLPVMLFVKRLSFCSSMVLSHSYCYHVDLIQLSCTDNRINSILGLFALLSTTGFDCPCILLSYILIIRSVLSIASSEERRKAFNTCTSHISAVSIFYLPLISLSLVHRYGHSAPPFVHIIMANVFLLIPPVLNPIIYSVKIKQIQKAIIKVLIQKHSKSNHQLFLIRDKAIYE
In short: as §1

[15] = biological target: T15, OR51G1 (Homo sapiens) (UniProt Q8NGK1)
T15 sequence (whole entry): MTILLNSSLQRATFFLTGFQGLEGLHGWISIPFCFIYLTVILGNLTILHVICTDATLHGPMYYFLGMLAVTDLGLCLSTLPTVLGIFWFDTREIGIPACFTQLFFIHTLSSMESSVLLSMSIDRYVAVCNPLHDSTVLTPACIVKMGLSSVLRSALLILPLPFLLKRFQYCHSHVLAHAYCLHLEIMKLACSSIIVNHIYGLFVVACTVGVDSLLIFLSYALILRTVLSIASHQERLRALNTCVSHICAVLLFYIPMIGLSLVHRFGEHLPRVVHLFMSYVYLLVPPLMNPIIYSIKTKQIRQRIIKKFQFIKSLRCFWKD
In short: as §1

[16] = biological target: T16, OR51G2 (Homo sapiens) (UniProt Q8NGK0)
T16 sequence (whole entry): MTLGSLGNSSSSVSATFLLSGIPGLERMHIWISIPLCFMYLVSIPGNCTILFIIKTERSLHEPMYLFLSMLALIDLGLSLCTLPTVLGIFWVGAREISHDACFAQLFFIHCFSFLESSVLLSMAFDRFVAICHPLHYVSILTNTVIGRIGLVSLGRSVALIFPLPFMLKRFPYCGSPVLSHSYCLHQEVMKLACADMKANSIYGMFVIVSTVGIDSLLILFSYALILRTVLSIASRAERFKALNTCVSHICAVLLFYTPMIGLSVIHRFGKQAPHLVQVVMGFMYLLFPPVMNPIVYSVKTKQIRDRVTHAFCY
In short: as §1

[17] = biological target: OR51H1 (Homo sapiens) (UniProt Q8NH63)
In short: as §1

[18] = biological target: T17, OR51I1 (Homo sapiens) (UniProt Q9H343)
T17 sequence (whole entry): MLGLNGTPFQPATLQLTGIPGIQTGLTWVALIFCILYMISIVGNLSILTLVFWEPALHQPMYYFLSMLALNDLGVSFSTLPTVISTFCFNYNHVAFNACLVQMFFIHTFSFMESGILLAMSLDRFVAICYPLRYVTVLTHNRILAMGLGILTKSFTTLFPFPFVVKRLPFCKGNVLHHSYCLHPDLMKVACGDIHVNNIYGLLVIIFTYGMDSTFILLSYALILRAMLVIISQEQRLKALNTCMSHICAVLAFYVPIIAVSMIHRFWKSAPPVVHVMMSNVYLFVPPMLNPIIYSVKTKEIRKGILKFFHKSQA
In short: as §1

Measured: odorant receptor agonist call;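 also: active if original authors judged signal statistically different from baseline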

Sequence of OR51H1 (Homo sapiens) (Q8NH63 whole entry): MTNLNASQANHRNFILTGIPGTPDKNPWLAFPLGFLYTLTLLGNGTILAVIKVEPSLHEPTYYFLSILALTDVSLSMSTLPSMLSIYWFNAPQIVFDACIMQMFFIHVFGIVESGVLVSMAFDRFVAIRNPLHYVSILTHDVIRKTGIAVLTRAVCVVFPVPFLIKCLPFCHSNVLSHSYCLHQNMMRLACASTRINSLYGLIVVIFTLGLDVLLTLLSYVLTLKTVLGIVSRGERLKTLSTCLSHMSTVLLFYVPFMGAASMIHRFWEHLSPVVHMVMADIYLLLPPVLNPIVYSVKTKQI

CC(=O)c1c(C)c([N+](=O)[O-])c(C(C)(C)C)c([N+](=O)[O-])c1C
inactive: all assays above

CCCCCCCCCCCCCCCCCC(=O)OCC
inactive: [9]

C=C1CCC2CC1C2(C)C (stereo not given)
inactive: [9]
